The values that follow come from PubChem BioAssay.

Activity calls are given as the source filed them.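 The calls were made as follows, unless noted: active = viability at or below 10% of carrier control in both of two separate runs; inconclusive = viability at or below 10% in only one of the two runs; inactive = the rest.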

A short description of assay [1]: Her2 expression decrease, cell viability multiplex – SKBR3 breast tumor cells, AlphaScreen, ATP viability, primary screen (AID 461;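 active = Her2 level under about 52% in both replicate screens, with viability over 70% of control, limit read from the data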;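 as to Her2 level: lower value means less Her2 protein in the cells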;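 as to viability: percent of carrier control wells set as 100% viability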). Conditions: SKBR3 Her2 protein level, 18-24 h, measured here: SKBR3 viability, ATP luminescence, at 10 µM. For orientation: In Alpha technology, singlet oxygen from a donor bead excites a nearby acceptor bead.
Assay [2] has as its target Receptor tyrosine-protein kinase erbB-2 (Homo sapiens) (UniProt P04626). Described as above. Conditions: 18-24 h, at 10 µM, stronger effect = lower value.
Assay [3] is described as follows: reduced viability of SK-BR-3 breast cancer cells – cell-based, 24 h, human, pilot screen (AID 572).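 Also: compound exposure lasted between 18 and 24 h rather than exactly 24 h; 100% = carrier-treated control wells.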 The note with it: SK-BR-3 viability, CellTiter-Glo luminescence, at 10 µM, stronger effect = lower value. In general terms: In ATP-based viability assays light output follows the ATP content of the culture.
A short description of assay [4]: HUVEC growth inhibition – cell-based, human, primary screen (AID 575;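 active = viability at or below 30% in both replicate assays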;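 also: 100% = median of untreated cell wells with 0.1% DMSO on each plate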). Conditions: HUVEC proliferation, CellTiter-Glo luminescence, 72 h; at 10 µM; stronger effect = lower value. Summed up:
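System – primary HUVEC, no more than 12 passages · Medium – Low-serum (2% FBS) EBM, supplemented · Times – 72 h exposure, 37 °C, 5% CO2, 30 min RT equilibration · Measured by – luminescent ATP assay · Read-out – % viability relative to median vehicle-well signal on each plate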

Assay [5] is described as follows: H69AR cell proliferation blockers – human, duplicate replicates, primary screen (AID 580;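 active = viability at or under a set limit in both replicates, limit being median viability minus 3 SD, cut at about 48% in these data, passing the limit was not always enough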;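 also: 100% = mean luminescence of untreated wells and 0% = no signal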). The note with it: H69AR lung tumor cells viability, ATP luminescence, 72 h; at 10 µM; stronger effect = lower value.
Assay [6] can be described thus: MRP1 drug-resistance reversers in H69AR cells – cell-based, doxorubicin co-treatment, pilot screen (AID 601;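 active = viability loss from added drug above about 55%, and viability with drug at most 40%, in both replicates, limit read from the data, passing the limit was not always enough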). The note with it: CellTiter-Glo, 72 h, at 10 µM; for differential viability (reversal): stronger effect = higher value.
The nature of assay [7]: yeast transport mutant growth inhibition pilot in 384-well plates, post-Golgi transport modulator project (AID 636; in the data active = inhibition above about 31%). The note with it: absorbance 615 nm, about 18 h, stronger effect = higher value.
Assay [8] in a line: growth suppression of yeast trafficking mutant, preliminary HTS, modulators of trafficking downstream of Golgi apparatus project, 1536-format plate, OD 615 nm (AID 637; in the data active = inhibition above about 30%). The note with it: yeast transport mutant growth, absorbance 615 nm, 18 h; stronger effect = higher value.
[9] abbreviates: H69AR cells + 2 uM doxorubicin, measured here: viability with 2 uM doxorubicin, stronger effect = lower value.
Where [10] appears, read: H69AR cells, compound alone cytotoxicity.

Chain of Receptor tyrosine-protein kinase erbB-2 (Homo sapiens) (P04626 whole entry, looked up): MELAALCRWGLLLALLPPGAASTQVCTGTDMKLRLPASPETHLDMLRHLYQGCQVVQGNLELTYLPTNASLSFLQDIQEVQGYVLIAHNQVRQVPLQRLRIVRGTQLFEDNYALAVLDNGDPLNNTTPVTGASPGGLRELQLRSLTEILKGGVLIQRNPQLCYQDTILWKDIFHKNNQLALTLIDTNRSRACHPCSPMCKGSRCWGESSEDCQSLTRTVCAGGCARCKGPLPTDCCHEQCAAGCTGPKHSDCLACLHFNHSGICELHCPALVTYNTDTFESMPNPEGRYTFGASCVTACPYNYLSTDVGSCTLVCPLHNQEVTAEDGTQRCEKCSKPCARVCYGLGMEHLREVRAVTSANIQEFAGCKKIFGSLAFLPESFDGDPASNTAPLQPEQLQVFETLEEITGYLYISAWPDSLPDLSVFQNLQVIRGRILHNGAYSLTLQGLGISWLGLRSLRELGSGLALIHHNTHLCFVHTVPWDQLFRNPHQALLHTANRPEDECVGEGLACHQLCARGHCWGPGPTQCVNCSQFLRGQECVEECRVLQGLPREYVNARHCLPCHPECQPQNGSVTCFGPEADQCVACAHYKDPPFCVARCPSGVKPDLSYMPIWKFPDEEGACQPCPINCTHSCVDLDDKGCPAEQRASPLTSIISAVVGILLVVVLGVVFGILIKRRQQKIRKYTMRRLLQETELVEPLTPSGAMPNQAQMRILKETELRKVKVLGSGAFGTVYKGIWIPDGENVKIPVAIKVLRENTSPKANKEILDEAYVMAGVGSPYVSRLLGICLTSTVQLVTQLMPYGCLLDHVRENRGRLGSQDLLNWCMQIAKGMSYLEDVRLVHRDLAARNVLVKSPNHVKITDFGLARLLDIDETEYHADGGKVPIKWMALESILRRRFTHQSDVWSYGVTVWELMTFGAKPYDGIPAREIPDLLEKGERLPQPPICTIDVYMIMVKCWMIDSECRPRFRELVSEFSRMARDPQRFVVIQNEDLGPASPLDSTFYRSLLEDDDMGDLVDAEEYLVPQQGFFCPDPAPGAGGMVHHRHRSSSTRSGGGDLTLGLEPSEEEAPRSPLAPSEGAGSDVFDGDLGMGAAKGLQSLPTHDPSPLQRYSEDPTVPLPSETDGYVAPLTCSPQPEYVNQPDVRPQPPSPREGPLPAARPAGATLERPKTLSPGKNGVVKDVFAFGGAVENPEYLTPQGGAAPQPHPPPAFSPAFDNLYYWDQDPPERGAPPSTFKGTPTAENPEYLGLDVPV

One may read the viability as a read-out of living cells in per cent, often relative to untreated cells. In general, inhibition refers to the relative decrease from the control value, in per cent. As for `COCCNC(=O)C(c1ccc(C)o1)N(Cc1ccc(F)cc1)C(=O)Cn1nnc2ccccc21` (stereo not given), the viability in assay [1] is 89.5%; in assay [3], 89.5% (inactive); in assay [4], 95.7% (inactive); in assay [5] it was 97.8% (inactive); in assay [6] (setting [9]) it was 94.7%; in assay [6] (setting [10]) it was 97.8%. Moreover, in assay [2], the Her2 level was 95% (inactive). Further, the differential viability (reversal) in assay [6] (H69AR cells + 2 uM doxorubicin) was 3.14% (inactive). For the same compound, the inhibition in assay [7] was 6.62% (inactive); in assay [8], -1.31% (inactive).

For the compound `Cc1cc(N2CCN(c3ccccn3)CC2)n2nc(C)nc2n1`, the viability in assay [1] is 102%; in assay [3], 102% (inactive); in assay [4] it was 90.2% (inactive); in assay [5] it was 87.4% (inactive); in assay [6] (setting [9]), 94.7%; in assay [6] (setting [10]) it was 87.4%. Also, the Her2 level in assay [2] is 114% (inactive). The differential viability (reversal) in assay [6] (H69AR cells + 2 uM doxorubicin) was -7.31% (inactive). Further, the inhibition in assay [7] is -4.23% (inactive); in assay [8] it was -7% (inactive).

As to `CCSc1nnc(NC(=O)CCNS(=O)(=O)c2cc(Br)cnc2N)s1`, the viability in assay [1] was 79.5%; in assay [3], 79.5% (inactive); in assay [4], 76.8% (inactive); in assay [5], 107% (inactive); in assay [6] (setting [9]) it was 106%; in assay [6] (setting [10]) it was 107%. Moreover, in assay [2], the Her2 level was 107% (inactive). For the same compound, the differential viability (reversal) in assay [6] (H69AR cells + 2 uM doxorubicin) is 1.07% (inactive). The inhibition in assay [7] is -1.04% (inactive); in assay [8], -0.82% (inactive).

In the case of `COC(=O)c1cnc2c(C(F)(F)F)cccc2c1OC`, the viability in assay [1] is 104%; in assay [3] it was 104% (inactive); in assay [4], 97.6% (inactive); in assay [5], 98.4% (inactive); in assay [6] (setting [9]), 86.8%; in assay [6] (setting [10]), 98.4%. Moreover, the Her2 level in assay [2] was 106% (inactive). Besides, the differential viability (reversal) in assay [6] (H69AR cells + 2 uM doxorubicin) is 11.6% (inactive). In addition, the inhibition in assay [7] was -5.33% (inactive); in assay [8], -1.31% (inactive).

As to `COc1ccc(N2CCN(Cc3nc4c(c(=O)[nH]c(=O)n4C)n3CC(C)=O)CC2)cc1`, the viability was 98.5% in assay [1]; 98.5% (inactive) in assay [3]; 101% (inactive) in assay [4]; 95.4% (inactive) in assay [5]; 84.9% in assay [6] (setting [9]); 95.4% in assay [6] (setting [10]). The Her2 level in assay [2] is 102% (inactive). Also, the differential viability (reversal) in assay [6] (H69AR cells + 2 uM doxorubicin) is 10.4% (inactive). Also, the inhibition in assay [7] is 0% (inactive); in assay [8] it was 0.17% (inactive).

`CCC(CC)C(=O)Nc1cccc(C(=O)NCc2ccco2)c1`: the viability is 94% in assay [1]; 94% (inactive) in assay [3]; 100% (inactive) in assay [4]; 69.1% (inactive) in assay [5]; 89.6% in assay [6] (setting [9]); 69.1% in assay [6] (setting [10]). Besides, the Her2 level in assay [2] is 104% (inactive). For the same compound, in assay [6] (H69AR cells + 2 uM doxorubicin), the differential viability (reversal) is -20.5% (inactive). Also, the inhibition was -3.24% (inactive) in assay [7] and -1.64% (inactive) in assay [8].

For `CCCCn1c(SCC(=O)c2ccc3c(c2)OCCO3)nnc1-c1ccco1`, the viability in assay [1] was 94.5%; in assay [3], 94.5% (inactive); in assay [4], 81.8% (inactive); in assay [5], 95% (inactive); in assay [6] (setting [9]) it was 93.4%; in assay [6] (setting [10]), 95%. The Her2 level in assay [2] was 104% (inactive). In addition, the differential viability (reversal) in assay [6] (H69AR cells + 2 uM doxorubicin) is 1.53% (inactive). In addition, the values for the inhibition in assay [7] and in assay [8] were 1.73% (inactive) and 16.1% (inactive), respectively.

In the case of `CC(=O)N(C(C)=O)c1cccc2c(N(C(C)=O)C(C)=O)cccc12`, the viability was 106% in assay [1]; 106% (inactive) in assay [3]; 97.4% (inactive) in assay [4]; 91.7% (inactive) in assay [5]; 94.5% in assay [6] (setting [9]); 91.7% in assay [6] (setting [10]). Besides, the Her2 level in assay [2] is 94% (inactive). Moreover, in assay [6] (H69AR cells + 2 uM doxorubicin), the differential viability (reversal) is -2.88% (inactive). In addition, the inhibition in assay [7] was -4.29% (inactive); in assay [8], -6% (inactive).

With `Cn1c(=O)c2c(-c3ccccc3)n(CCCN3CCOCC3)cc2n(C)c1=O`, the viability in assay [1] is 77.5%; in assay [3], 77.5% (inactive); in assay [4], 69.7% (inactive); in assay [5], 82.2% (inactive); in assay [6] (setting [9]), 71.9%; in assay [6] (setting [10]) it was 82.2%. Besides, the Her2 level in assay [2] is 98.5% (inactive). In addition, the differential viability (reversal) in assay [6] (H69AR cells + 2 uM doxorubicin) is 10.4% (inactive). The inhibition in assay [7] was 2.21% (inactive); in assay [8], -4.29% (inactive).

In the case of `CCOC(=O)C1CCN(C(=O)c2ccc(OC)cc2OC)CC1`, the viability in assay [1] is 102%; in assay [3], 102% (inactive); in assay [4] it was 110% (inactive); in assay [5], 106% (inactive); in assay [6] (setting [9]), 100%; in assay [6] (setting [10]), 106%. Besides, the Her2 level in assay [2] is 112% (inactive). The differential viability (reversal) in assay [6] (H69AR cells + 2 uM doxorubicin) is 5.9% (inactive). Also, the results for the inhibition in assay [7] and in assay [8] were -6.13% (inactive) and 6.13% (inactive), respectively.

Turning to `C=C(C)c1cccc(C(C)(C)NC(=O)Nc2ncccn2)c1`, the viability is 97.5% in assay [1]; 97.5% (inactive) in assay [3]; 81% (inactive) in assay [4]; 66.7% (inactive) in assay [5]; 75.7% in assay [6] (setting [9]); 66.7% in assay [6] (setting [10]). The Her2 level in assay [2] is 107% (inactive). Moreover, the differential viability (reversal) in assay [6] (H69AR cells + 2 uM doxorubicin) was -9% (inactive). For the same compound, the inhibition in assay [7] was -4.08% (inactive); in assay [8], -4.73% (inactive).

For the compound `Cc1cc(C)n(-c2ccc(C(=O)Nc3ccc4c(c3)OCCO4)cc2)n1`, the viability in assay [1] was 93%; in assay [3], 93% (inactive); in assay [4], 62.2% (inactive); in assay [5], 89% (inactive); in assay [6] (setting [9]), 95.2%; in assay [6] (setting [10]), 89%. Besides, the Her2 level in assay [2] was 77.5% (inactive). The differential viability (reversal) in assay [6] (H69AR cells + 2 uM doxorubicin) is -6.18% (inactive). Further, the values for the inhibition in assay [7] and in assay [8] were 1.03% (inactive) and -2% (inactive), respectively.

Regarding `COc1ccc(S(=O)(=O)N2CCCC(C(=O)N3CCCCCC3)C2)cc1` (stereo not given), the viability in assay [1] is 102%; in assay [3] it was 102% (inactive); in assay [4], 100% (inactive); in assay [5] it was 88.2% (inactive); in assay [6] (setting [9]), 91.9%; in assay [6] (setting [10]), 88.2%. In assay [2], the Her2 level was 80% (inactive). In addition, the differential viability (reversal) in assay [6] (H69AR cells + 2 uM doxorubicin) was -3.65% (inactive). Besides, the inhibition in assay [7] is -5% (inactive); in assay [8], 2% (inactive).

As for `CC1Cc2ccccc2N1C(=O)CSc1nnc2n1C(C)(C)Cc1ccccc1-2` (stereo not given), the viability in assay [1] was 79%; in assay [3], 79% (inactive); in assay [4] it was 71.8% (inactive); in assay [5] it was 82.4% (inactive); in assay [6] (setting [9]), 90.4%; in assay [6] (setting [10]) it was 82.4%. In addition, the Her2 level in assay [2] was 105% (inactive). Moreover, the differential viability (reversal) in assay [6] (H69AR cells + 2 uM doxorubicin) was -7.96% (inactive). For the same compound, the inhibition in assay [7] was -6.4% (inactive); in assay [8], -7.3% (inactive).

Consider `CC(C)(C)NC(=O)Cn1nnnc1-c1nonc1N`, for which the viability in assay [1] is 93%; in assay [3] it was 93% (inactive); in assay [4], 109% (inactive); in assay [5] it was 105% (inactive); in assay [6] (setting [9]), 91.3%; in assay [6] (setting [10]), 105%. Besides, in assay [2], the Her2 level is 94.5% (inactive). Besides, in assay [6] (H69AR cells + 2 uM doxorubicin), the differential viability (reversal) is 13.3% (inactive). Besides, the results for the inhibition in assay [7] and in assay [8] were -6.53% (inactive) and 5.25% (inactive), respectively.
